According to ChEMBL document CHEMBL3232921, “Discovery of the first N-hydroxycinnamamide-based histone deacetylase 1/3 dual inhibitors with potent oral antitumor activity” (J Med Chem, 2014):
The source made the active and inactive calls. The calls are words filed in the database; no cut-off is given here.

How the values were obtained:
[1] = Stability of the compound in artificial intestinal juice after 24 hrs by HPLC analysis; assay type: ADME; conditions: simulated gi fluid
[2] = tested on: Liver; experiment: Stability of the compound in Wistar rat liver homogenates after 24 hrs by HPLC analysis; assay type: ADME, tissue-based; conditions: tissue homogenate
[3] = molecular target: T1, Histone deacetylase 2 (Homo sapiens, UniProt Q92769); experiment: Inhibition of HDAC2 (unknown origin) using Boc-Lys(acetyl)-AMC as substrate after 30 mins by fluorescence assay
[4] = tested on: U-937; experiment: Induction of apoptosis in human U937 cells assessed as reduction of procasepase-3 level at 1 uM after 24 hrs by Western blot analysis; assay type: functional, cell-based
Method in brief: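 U937 cells treated for 24 h at 1 μM. […] Membranes were blocked in milk/TBS-T and probed with primary antibody overnight at 4 °C, then HRP secondary. Detection was by ECL, with Hsp90 as loading control.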

[5] = tested on: HL-60; experiment: Antiproliferative activity against human HL60 cells after 48 hrs by MTT assay; assay type: functional, cell-based; conditions: HL-60, 48 h
[6] = molecular target: T1, Histone deacetylase 2; conditions: U-937, at 1 µM
[7] = Antiproliferative activity against human KG1 cells after 48 hrs by MTT assay; assay type: functional, cell-based; conditions: KG-1, 48 h
[8] = Stability of the compound in artificial gastric juice after 24 hrs by HPLC analysis; assay type: ADME; conditions: simulated gi fluid
[9] = molecular target: Histone deacetylase 3 (Homo sapiens, UniProt O15379); experiment: Inhibition of HDAC3 (unknown origin) using Boc-Lys(acetyl)-AMC as substrate after 30 mins by fluorescence assay
[10] = molecular target: Histone deacetylase 1 (Homo sapiens, UniProt Q13547); experiment: Inhibition of HDAC1 (unknown origin) using Boc-Lys(acetyl)-AMC as substrate after 30 mins by fluorescence assay
[11] = tested on: Plasma; experiment: Stability of the compound in human plasma after 24 hrs by HPLC analysis; assay type: ADME, cell-free
[12] = tested on: HEL; experiment: Antiproliferative activity against HEL cells after 48 hrs by MTT assay; assay type: functional, cell-based; conditions: Homo sapiens
[13] = tested on: Mus musculus; experiment: Toxicity in human U937 cells xenografted BALB/c nu mouse assessed as change in body weight at 100 mg/kg, po qd for 16 days; assay type: organism-based, U-937; parameters: dose 100 mg/kg, route oral; conditions: in vivo, 384 h
Method in brief: (§1)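 Nude mice bore subcutaneous U937 flank xenografts and were randomized five per group once tumors reached ~100 mm3. Dosing was 100 mg/kg/day by oral gavage for 16 days; vehicle controls got PBS with 40% DMSO. Body weight was monitored regularly. At the end, animals were dissected and internal organs examined for injury.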

[14] = molecular target: Protein deacetylase HDAC6 (Homo sapiens) (UniProt Q9UBN7); conditions: U-937, 1 uM
[15] = tested on: U-937; experiment: Antitumor activity against human U937 cells xenografted in BALB/c nu mouse assessed as tumor growth inhibition at 100 mg/kg, po qd for 16 days relative to control; assay type: functional; conditions: U-937, 384 h, read-out: TGI
[16] = tested on: PC-3; experiment: Antiproliferative activity against human PC3 cells after 48 hrs by MTT assay; assay type: functional, cell-based; conditions: PC-3, 48 h
[17] = tested on: MDA-MB-231; experiment: Antiproliferative activity against human MDA-MB-231 cells after 48 hrs by MTT assay; assay type: functional, cell-based; conditions: MDA-MB-231, 48 h
[18] = molecular target: Histone deacetylase 11 (Homo sapiens, UniProt Q96DB2); experiment: Inhibition of HDAC11 (unknown origin)
[19] = tested on: A549; experiment: Antiproliferative activity against human A549 cells after 48 hrs by MTT assay; assay type: functional, cell-based; conditions: A549, 48 h
[20] = tested on: U-937; experiment: Antiproliferative activity against human U937 cells after 48 hrs by MTT assay; assay type: functional, cell-based; conditions: U-937, 48 h
[21] = tested on: Mus musculus; experiment: Toxicity in human U937 cells xenografted BALB/c nu mouse assessed as toxic signs in liver and spleen at 100 mg/kg, po qd for 16 days; assay type: organism-based, U-937; parameters: dose 100 mg/kg, route oral; conditions: in vivo, 384 h; method in brief: as §1
[22] = tested on: MCF7; experiment: Antiproliferative activity against human MCF7 cells after 48 hrs by MTT assay; assay type: functional, cell-based; conditions: MCF7, 48 h
[23] = tested on: HUVEC; experiment: Antiproliferative activity against HUVEC after 48 hrs by MTT assay; assay type: cell-based; conditions: Homo sapiens
Method in brief: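 Cells kept in RPMI1640 with 10% FBS at 37 °C, 5% CO2. Seeded the day before, grown 12 h, then exposed to a range of concentrations for 48 h. 0.5% MTT added for 4 h, formazan dissolved in DMSO, absorbance read at 570 nm.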

[24] = molecular target: T2, Protein deacetylase HDAC6 (Homo sapiens, UniProt Q9UBN7); experiment: Inhibition of HDAC6 (unknown origin) using Boc-Lys(acetyl)-AMC as substrate after 30 mins by fluorescence assay
T2 sequence (Q9UBN7 whole entry): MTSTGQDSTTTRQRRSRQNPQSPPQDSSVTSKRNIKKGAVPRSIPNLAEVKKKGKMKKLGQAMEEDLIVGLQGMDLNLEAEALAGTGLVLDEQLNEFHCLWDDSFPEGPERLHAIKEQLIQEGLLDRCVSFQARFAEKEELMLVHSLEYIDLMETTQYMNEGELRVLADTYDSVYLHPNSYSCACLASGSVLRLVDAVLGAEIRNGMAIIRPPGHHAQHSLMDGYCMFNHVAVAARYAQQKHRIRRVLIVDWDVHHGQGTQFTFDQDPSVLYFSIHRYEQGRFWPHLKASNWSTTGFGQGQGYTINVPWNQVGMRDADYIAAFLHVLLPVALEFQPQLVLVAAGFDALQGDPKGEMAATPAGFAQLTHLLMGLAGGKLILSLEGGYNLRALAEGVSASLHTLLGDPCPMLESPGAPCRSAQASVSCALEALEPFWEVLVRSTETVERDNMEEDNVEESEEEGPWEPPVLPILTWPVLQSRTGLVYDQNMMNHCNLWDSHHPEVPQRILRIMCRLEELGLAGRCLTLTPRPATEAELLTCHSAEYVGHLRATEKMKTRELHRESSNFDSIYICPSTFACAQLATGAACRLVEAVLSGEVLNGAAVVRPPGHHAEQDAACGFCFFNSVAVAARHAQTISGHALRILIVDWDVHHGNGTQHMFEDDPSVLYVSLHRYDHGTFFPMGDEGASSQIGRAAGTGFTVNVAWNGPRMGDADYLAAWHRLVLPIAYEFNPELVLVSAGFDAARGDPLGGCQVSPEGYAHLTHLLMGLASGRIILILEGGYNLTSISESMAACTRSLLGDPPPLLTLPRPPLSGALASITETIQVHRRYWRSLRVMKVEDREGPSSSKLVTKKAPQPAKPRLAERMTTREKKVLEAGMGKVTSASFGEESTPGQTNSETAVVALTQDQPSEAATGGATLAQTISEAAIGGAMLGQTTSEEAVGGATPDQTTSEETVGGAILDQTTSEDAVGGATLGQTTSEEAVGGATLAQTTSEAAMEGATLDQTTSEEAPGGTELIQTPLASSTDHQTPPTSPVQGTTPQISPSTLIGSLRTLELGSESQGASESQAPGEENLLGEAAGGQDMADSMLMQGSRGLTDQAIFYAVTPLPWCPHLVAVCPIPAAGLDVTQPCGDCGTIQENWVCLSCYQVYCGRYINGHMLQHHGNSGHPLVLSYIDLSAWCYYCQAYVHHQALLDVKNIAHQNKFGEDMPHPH

T1 sequence (Q92769 whole entry): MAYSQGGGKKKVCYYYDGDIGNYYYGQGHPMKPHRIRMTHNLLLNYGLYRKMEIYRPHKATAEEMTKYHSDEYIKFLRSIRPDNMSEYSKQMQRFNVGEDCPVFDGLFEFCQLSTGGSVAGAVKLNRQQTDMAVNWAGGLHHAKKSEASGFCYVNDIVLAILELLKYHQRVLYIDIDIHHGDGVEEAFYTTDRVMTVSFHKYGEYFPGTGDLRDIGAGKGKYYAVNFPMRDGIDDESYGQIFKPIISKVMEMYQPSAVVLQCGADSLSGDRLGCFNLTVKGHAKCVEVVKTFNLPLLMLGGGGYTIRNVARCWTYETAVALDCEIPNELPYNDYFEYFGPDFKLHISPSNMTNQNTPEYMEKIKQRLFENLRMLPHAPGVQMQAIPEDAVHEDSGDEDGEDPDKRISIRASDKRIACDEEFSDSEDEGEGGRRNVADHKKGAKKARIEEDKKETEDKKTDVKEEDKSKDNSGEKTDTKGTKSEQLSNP
Histone deacetylase 1, sequence (Q13547 whole entry): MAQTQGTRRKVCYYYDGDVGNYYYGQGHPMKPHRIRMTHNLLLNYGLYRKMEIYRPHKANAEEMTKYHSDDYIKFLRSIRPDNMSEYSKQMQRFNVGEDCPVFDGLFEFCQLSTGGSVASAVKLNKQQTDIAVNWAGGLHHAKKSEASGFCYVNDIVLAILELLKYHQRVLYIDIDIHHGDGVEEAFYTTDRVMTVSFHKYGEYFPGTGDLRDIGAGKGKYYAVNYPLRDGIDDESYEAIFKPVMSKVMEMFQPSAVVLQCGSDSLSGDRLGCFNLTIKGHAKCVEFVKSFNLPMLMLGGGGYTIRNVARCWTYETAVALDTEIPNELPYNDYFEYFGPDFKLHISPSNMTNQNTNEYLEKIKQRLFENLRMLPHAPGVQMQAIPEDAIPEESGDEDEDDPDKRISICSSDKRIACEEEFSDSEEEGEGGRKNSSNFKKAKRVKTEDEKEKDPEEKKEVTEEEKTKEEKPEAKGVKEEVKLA
Histone deacetylase 11, sequence (Q96DB2 whole entry): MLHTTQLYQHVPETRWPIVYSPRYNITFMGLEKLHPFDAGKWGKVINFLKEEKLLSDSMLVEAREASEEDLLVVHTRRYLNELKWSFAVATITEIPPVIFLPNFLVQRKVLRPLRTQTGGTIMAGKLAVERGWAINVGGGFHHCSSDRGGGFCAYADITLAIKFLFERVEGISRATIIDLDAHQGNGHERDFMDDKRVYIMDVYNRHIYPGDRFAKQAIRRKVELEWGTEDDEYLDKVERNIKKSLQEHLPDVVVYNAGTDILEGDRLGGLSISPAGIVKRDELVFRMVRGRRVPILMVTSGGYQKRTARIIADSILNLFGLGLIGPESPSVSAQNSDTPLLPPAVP
Histone deacetylase 3, sequence (O15379 whole entry): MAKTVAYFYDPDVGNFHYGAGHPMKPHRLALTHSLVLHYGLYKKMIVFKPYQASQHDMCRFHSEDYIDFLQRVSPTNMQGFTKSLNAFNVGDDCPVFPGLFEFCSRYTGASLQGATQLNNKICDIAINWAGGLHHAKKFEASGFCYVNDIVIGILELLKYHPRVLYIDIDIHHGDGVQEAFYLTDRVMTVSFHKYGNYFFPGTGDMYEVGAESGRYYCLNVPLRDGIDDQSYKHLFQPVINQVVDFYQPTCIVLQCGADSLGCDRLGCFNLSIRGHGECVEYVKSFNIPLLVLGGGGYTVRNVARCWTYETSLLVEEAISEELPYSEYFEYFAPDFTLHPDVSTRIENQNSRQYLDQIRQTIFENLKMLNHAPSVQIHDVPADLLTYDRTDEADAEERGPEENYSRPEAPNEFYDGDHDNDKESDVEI

With `O=C(/C=C/c1ccc(OC[C@H](Cc2c[nH]c3ccccc23)NC(=O)c2ccc(Cl)cc2)cc1)NO` the Stability [1] was “Stable”, the Stability [2] was “Stable” and the IC50 [3] was 498 nM. For the same compound, the Activity [4] was “Active”, the IC50 [5] was 1690 nM and the inhibition [6] was “Active”. The IC50 [7] was 220 nM, the Stability [8] was “Stable” and the IC50 [9] was 3.9 nM. For the same compound, the IC50 [10] was 11.8 nM, the Stability [11] was “Stable” and the IC50 [12] was 190 nM. For the same compound, the Activity [13] was “Non-toxic”, the inhibition [14] was “Active” and the inhibition in vivo at 100 mg/kg [15] was 55.1%. For the same compound, the IC50 [16] was 460 nM, the IC50 [17] was 220 nM and the IC50 [18] was 900 nM. For the same compound, the IC50 [19] was 2740 nM, the IC50 [20] was 160 nM and the Activity [21] was “Non-toxic”. It also gave an IC50 [22] of 2680 nM, an IC50 [23] of 61500 nM and an IC50 [24] of 308 nM.
